Structures are written as SMILES. In brackets after ≈: the same amount, converted by molar mass. Activity calls are given as the source filed them. The rule behind the calls is not given here.

This is an account of results in ChEMBL document CHEMBL3286225, “Novel carboline derivatives as potent antifungal lead compounds: design, synthesis, and biological evaluation” (ACS Med Chem Lett, 2014).

Data set [1] has as its system Candida albicans. The data set is described as follows: Antifungal activity against fluconazole-resistant Candida albicans 07109 after 24 hrs by serial dilution method in presence of fluconazole. Type of data set: functional. The method, boiled down: (§1)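 Tested in combination with fluconazole against each fluconazole-resistant C. albicans strain. Interaction was scored by fractional inhibitory concentration index (FICI): synergy at FICI ≤ 0.5, indifference at 0.5 < FICI ≤ 4, antagonism at FICI > 4.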

Data set [2] has as its system Candida albicans. Kind of data set: Antifungal activity against fluconazole-resistant Candida albicans 100 after 24 hrs by serial dilution method in presence of fluconazole. It is filed as functional. The method, boiled down: as §1
Data set [3] has as its system Candida albicans. The data set is described as follows: Antifungal activity against fluconazole-resistant Candida albicans 805 after 24 hrs by serial dilution method in presence of fluconazole. It is filed as functional. An outline of the steps: as §1
Data set [4] deals with Candida albicans. The data set is described as follows: Antifungal activity against fluconazole-sensitive Candida albicans SC5314 assessed as thinning of outer sphere of cell wall at 8 ug/ml after 8 hrs by TEM analysis. Type of data set: functional, organism-based. The method, boiled down: (§2)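 Transmission electron microscopy of C. albicans SC5314 cells exposed to 8 μg/mL for 8 h. Untreated cells and cells given fluconazole 8 μg/mL for 8 h served as controls. Cell wall layers, cytoplasmic density and vacuole shape were compared by eye.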

Data set [5] has as its system Candida albicans. The data set is described as follows: Antifungal activity against fluconazole-sensitive Candida albicans SC5314 assessed as thickening of middle sphere of cell wall at 8 ug/ml after 8 hrs by TEM analysis. Type of data set: functional, organism-based. An outline of the steps: as §2
For data set [6], the system named is Candida albicans. The data set is described as follows: Antifungal activity against fluconazole-sensitive Candida albicans SC5314 assessed as necrosis at 8 ug/ml after 8 hrs by TEM analysis. Type of data set: functional, organism-based. An outline of the steps: as §2
Data set [7] concerns Candida albicans. The data set is described as follows: Antifungal activity against fluconazole-sensitive Candida albicans SC5314 assessed as change in lanosterol composition at 8 ug/ml after 24 hrs by GC-MS analysis (reference value: 1.5%). It is filed as functional. The method, boiled down: (§3)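 C. albicans SC5314 exposed to 8 μg/mL for 24 h, sterols analysed by GC-MS with cholesterol internal standard; each sterol expressed as % of total sterol fraction versus no-drug control; average of three independent experiments.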

Data set [8] concerns Candida albicans. Kind of data set: Antifungal activity against fluconazole-sensitive Candida albicans SC5314 assessed as change in eburicol composition at 8 ug/ml after 24 hrs by GC-MS analysis relative to control. It is filed as functional. The method, boiled down: as §3
For the next data set, the target named is CYP2C19 (Homo sapiens, UniProt P33261). The data set is described as follows: Inhibition of CYP2C19 in human liver microsomes assessed as S-mephenytoin conversion to 4'-hydroxy mephenytoin at 25 uM preincubated for 10 mins followed by NADPH addition measured after 15 mins by LC-MS/MS analysis relative to control. Conditions: probe S-mephenytoin. It is filed as ADME.

A further data set addresses CYP2C9 (Homo sapiens, UniProt P11712). The data set is described as follows: Inhibition of CYP2C9 in human liver microsomes assessed as tolbutamide conversion to 4-hydroxy tolbutamide at 25 uM preincubated for 10 mins followed by NADPH addition measured after 15 mins by LC-MS/MS analysis relative to control. It is filed as ADME. Conditions: probe tolbutamide.
The target in data set [9] is T1, CYP3A4 (Homo sapiens, UniProt P08684). Kind of data set: Inhibition of CYP3A4 in human liver microsomes assessed as testosterone conversion to 6-hydroxy testosterone at 25 uM preincubated for 10 mins followed by NADPH addition measured after 15 mins by LC-MS/MS analysis relative to control. Conditions: probe testosterone. It is filed as ADME.
Data set [10] concerns the target T1, CYP3A4. Kind of data set: Inhibition of CYP3A4 in human liver microsomes assessed as midazolam conversion to 1'-hydroxy midazolam at 25 uM preincubated for 10 mins followed by NADPH addition measured after 15 mins by LC-MS/MS analysis relative to control. Type of data set: ADME. Particulars: probe midazolam.
The target of data set [11] is T1, CYP3A4. Kind of data set: Inhibition of CYP3A4 in human liver microsomes assessed as testosterone conversion to 6-hydroxy testosterone at 2.5 uM preincubated for 10 mins followed by NADPH addition measured after 15 mins by LC-MS/MS analysis relative to control. Type of data set: ADME. Conditions: probe testosterone.
The next data set has as its target Cytochrome P450 2C19 (Homo sapiens, UniProt P33261). Kind of data set: Inhibition of CYP2C19 in human liver microsomes assessed as S-mephenytoin conversion to 4'-hydroxy mephenytoin preincubated for 10 mins followed by NADPH addition measured after 15 mins by LC-MS/MS analysis. It is filed as ADME.
The test system of the next data set is Candida tropicalis. The data set is described as follows: Antifungal activity against Candida tropicalis after 7 days by serial dilution method. Conditions: 168 h. It is filed as functional.
Another data set deals with Pichia kudriavzevii. The data set is described as follows: Antifungal activity against Candida krusei 0710397 after 7 days by serial dilution method. Type of data set: functional. Conditions: Pichia kudriavzevii, 0710397, 168 h.
The subject of data set [12] is Candida albicans. Kind of data set: Fungicidal activity against fluconazole-sensitive Candida albicans SC5314 assessed as reduction in fungi density after 24 hrs. Type of data set: functional, organism-based. The method, boiled down: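 Time-kill: C. albicans (SC5314 or 103) inoculated at 10^5 CFU/mL, untreated or with drug (2–32 μg/mL; fluconazole 32 μg/mL reference); CFU/mL counted after 0, 12, 24 and 48 h.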

The test system of data set [13] is Candida albicans. The data set is described as follows: Inhibition of biofilm formation of fluconazole-sensitive Candida albicans SC5314 after 48 hrs by XTT assay. Type of data set: functional, organism-based. An outline of the steps: (§4)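 Biofilm formation by C. albicans SC5314 was tested with compound at 2–64 μg/mL. Untreated and fluconazole 64 μg/mL controls were included. Biofilm was quantified by XTT reduction and expressed as % of untreated control. Mean ± SD of three independent experiments; ANOVA and Student t test, p<0.05.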

Data set [14] concerns Candida albicans. The data set is described as follows: Inhibition of biofilm formation of fluconazole-resistant Candida albicans 103 after 48 hrs by XTT assay. It is filed as functional, organism-based. The method, boiled down:
(§5)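 Biofilm formation by C. albicans SC5314 or 103 in presence of 2–64 μg/mL drug (fluconazole 64 μg/mL reference); quantified by XTT reduction as % of blank control; mean ± standard deviation of three independent experiments, ANOVA and Student t test.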

Data set [15] has as its system Candida albicans. The data set is described as follows: Inhibition of biofilm formation of fluconazole-sensitive Candida albicans SC5314 at 4 ug/ml after 48 hrs by XTT assay relative to control. Conditions: SC5314, 48 h. It is filed as functional. The method, boiled down: as §4
Data set [16] relates to Candida albicans. The data set is described as follows: Inhibition of biofilm formation of fluconazole-resistant Candida albicans 103 at 32 ug/ml after 48 hrs by XTT assay. Type of data set: functional. Particulars: Candida albicans, 103, 48 h. The method, boiled down: as §5
For data set [17], the system named is Candida albicans. The data set is described as follows: Antifungal activity against fluconazole-resistant Candida albicans 100 after 24 hrs by serial dilution method. Conditions: Candida albicans, 100, 24 h. Type of data set: functional.
For data set [18], the system named is Candida albicans. Kind of data set: Antifungal activity against fluconazole-resistant Candida albicans 07109 after 24 hrs by serial dilution method. Type of data set: functional. Conditions: Candida albicans, 07109, 24 h.
In data set [19] the test system is Candida albicans. The data set is described as follows: Antifungal activity against fluconazole-resistant Candida albicans 805 after 24 hrs by serial dilution method. Type of data set: functional. Conditions: Candida albicans, 805, 24 h.

T1 sequence (P08684 whole entry): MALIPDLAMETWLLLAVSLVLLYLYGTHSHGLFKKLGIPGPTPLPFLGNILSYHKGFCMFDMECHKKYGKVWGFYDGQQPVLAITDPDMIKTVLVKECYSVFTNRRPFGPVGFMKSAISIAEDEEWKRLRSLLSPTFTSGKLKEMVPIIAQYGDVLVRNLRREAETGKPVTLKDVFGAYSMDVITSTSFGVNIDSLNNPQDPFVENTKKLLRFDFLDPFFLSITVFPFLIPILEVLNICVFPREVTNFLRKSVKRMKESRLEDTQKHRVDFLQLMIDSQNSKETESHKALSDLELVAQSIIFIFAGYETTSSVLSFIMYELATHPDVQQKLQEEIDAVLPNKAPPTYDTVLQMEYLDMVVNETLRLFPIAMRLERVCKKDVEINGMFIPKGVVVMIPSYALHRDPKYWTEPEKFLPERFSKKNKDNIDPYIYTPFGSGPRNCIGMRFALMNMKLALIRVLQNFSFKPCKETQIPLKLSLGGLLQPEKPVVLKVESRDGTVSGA
Chain of Cytochrome P450 2C19 (P33261 whole entry): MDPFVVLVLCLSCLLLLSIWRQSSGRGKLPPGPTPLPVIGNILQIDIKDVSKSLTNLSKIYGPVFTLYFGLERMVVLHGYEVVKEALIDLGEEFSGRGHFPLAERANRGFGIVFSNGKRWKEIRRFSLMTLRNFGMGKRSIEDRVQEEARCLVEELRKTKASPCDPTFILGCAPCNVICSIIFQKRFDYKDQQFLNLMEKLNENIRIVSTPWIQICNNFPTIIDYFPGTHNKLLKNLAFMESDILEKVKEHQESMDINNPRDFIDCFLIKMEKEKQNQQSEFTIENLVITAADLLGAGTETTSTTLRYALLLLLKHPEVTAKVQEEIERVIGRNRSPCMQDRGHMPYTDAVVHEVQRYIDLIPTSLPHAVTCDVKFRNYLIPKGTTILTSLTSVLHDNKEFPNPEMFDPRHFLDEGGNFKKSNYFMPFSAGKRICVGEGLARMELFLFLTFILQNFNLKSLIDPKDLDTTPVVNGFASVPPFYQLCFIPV
Chain of CYP2C19 (P33261 whole entry): as above
Chain of CYP2C9 (P11712 whole entry): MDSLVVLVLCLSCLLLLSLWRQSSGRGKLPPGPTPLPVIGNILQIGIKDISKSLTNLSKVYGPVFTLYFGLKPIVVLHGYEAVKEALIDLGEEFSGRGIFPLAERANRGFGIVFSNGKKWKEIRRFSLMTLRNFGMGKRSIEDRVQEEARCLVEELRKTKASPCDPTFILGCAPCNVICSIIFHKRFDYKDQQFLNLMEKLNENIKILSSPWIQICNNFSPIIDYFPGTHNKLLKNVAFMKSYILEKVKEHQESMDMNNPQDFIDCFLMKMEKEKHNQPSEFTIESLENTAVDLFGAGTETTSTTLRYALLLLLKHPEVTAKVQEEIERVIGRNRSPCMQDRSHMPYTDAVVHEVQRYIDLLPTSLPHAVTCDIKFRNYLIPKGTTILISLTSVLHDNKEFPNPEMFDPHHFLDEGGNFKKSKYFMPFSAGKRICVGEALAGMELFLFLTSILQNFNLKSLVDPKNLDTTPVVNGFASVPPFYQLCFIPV

With `Fc1ccc2c(c1)c1c(n2CCCOc2ccc(Cl)cc2)CCNC1`, the “fractional inhibitory concentration index (FICI)” value in the data set with Candida albicans [1], in the data set with Candida albicans [2] and in the data set with Candida albicans [3] was 0.252 in each case. Further, the result in the data set with Candida albicans [4], in the data set with Candida albicans [5], in the data set on Candida albicans [6] and in the data set with Candida albicans [12] was Active. Besides, the Activity is given as 12.2% with Candida albicans [7] and 12.4% with Candida albicans [8]. Further, the inhibition at 0.25 h, 25 µM is 33% on CYP2C19, 36% at CYP2C9, -35% at CYP3A4 [9] and 50% at CYP3A4 [10]. In addition, at CYP3A4 [11], the inhibition at 0.25 h, 2.5 µM was -10%. Further, at Cytochrome P450 2C19, the IC50 is above 25 µM. The MIC80 in the data set on Candida tropicalis, in the data set with Pichia kudriavzevii, with Candida albicans [17], in the data set with Candida albicans [18] and with Candida albicans [19] was 4 µg/mL (≈ 11.1 µM) in each case. For the same compound, the inhibition result in the data set with Candida albicans [13] and in the data set on Candida albicans [14] was “Dose-dependent effect” in each case. The inhibition at 4 µg/mL in the data set on Candida albicans [15] was above 50%. Further, in the data set on Candida albicans [16], the inhibition at 32 µg/mL is above 75%.
